pIC50: −log10 of the molar value. Values after ≈ are worked out from the molar mass of the structure shown. Active and inactive are the calls of the source. The calls are words filed in the database; no cut-off is given here.
Columns and labels:
[1] = molecular target: T1, Serine/threonine-protein kinase mTOR (Homo sapiens, UniProt P42345); assay: Inhibition of human mTOR at 10 uM using 4EBP1 as substrate after 120 mins by [gamma-33P]-ATP assay
Method in brief: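 Single-point kinase screen by HotSpot radioisotope filter binding assay; compound at 10 μM with 10 μM ATP, reported as percent inhibition of PI3Kα and mTOR.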

[2] = molecular target: PI3-kinase p110-alpha/p85-alpha (Homo sapiens) (UniProt P27986+P42336); assay: Inhibition of human PI3K p110alpha/p85alpha at 10 uM using PIP2 as substrate incubated for 10 mins followed by ATP addition and measured after 30 mins in presence of 10 uM ATP by HTRF assay; format: protein-complex assay
[3] = molecular target: T1, Serine/threonine-protein kinase mTOR; assay: Inhibition of human mTOR using 4EBP1 as substrate after 120 mins by [gamma-33P]-ATP assay
[4] = molecular target: PI3-kinase p110-alpha/p85-alpha (Homo sapiens, UniProt P42336); assay: Inhibition of human PI3K p110alpha/p85alpha using PIP2 as substrate incubated for 10 mins followed by ATP addition and measured after 30 mins in presence of 10 uM ATP by HTRF assay; format: protein-complex assay
[5] = Half life in CD1 mouse liver microsomes at 1 uM incubated for 60 mins under shaking condition by LC-MS/MS analysis; format: ADME, Microsome
Method in brief: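 Metabolic stability in mouse liver microsomes with test compound at 1 μM; result expressed as t1/2 (min).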

[6] = Kinetic aqueous solubility of compound in 2% DMSO/Phosphate buffer saline incubated for 90 mins under shaking condition by; format: physicochemical; details: 2% DMSO/phosphate buffered saline, read-out: Kinetic_solubility
Method in brief: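 Maximum kinetic aqueous solubility measured in 2% DMSO/phosphate-buffered saline, pH 7.4.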

[7] = tested on: MCF7; assay: Antiproliferative activity against human MCF7 cells assessed as cell viability at 10 uM after 48 hrs by celltiter-glo 2D luminescent assay relative to control; format: functional; details: read-out: Activity
Method in brief: (§1)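 2D CellTiter-Glo luminescent viability screen, single 10 μM compound concentration, in MDA-MB-468, MDA-MB-231 and MCF7 breast cancer cells and in normal human dermal fibroblasts; output reported as percent of viable cells.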

[8] = Cytotoxicity against human primary fibroblasts assessed as cell viability at 10 uM after 48 hrs by celltiter-glo 2D luminescent assay relative to control; format: cell-based, Fibroblast; details: read-out: Activity; method in brief: as §1
[9] = molecular target: T1, Serine/threonine-protein kinase mTOR; assay: Inhibition of mTOR in human MCF7 cells assessed as reduction in phosphorylated P70S6K level after 4 hrs by Western blot analysis; format: cell-based; details: dose nM 62.5-125, time 4.0 hrs
Method in brief: (§2)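 MCF7 cells treated for 4 h at 62.5 and 125 nM; lysates probed by Western blot for phospho-AKT(473), phospho-4EBP and phospho-P70S6.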

[10] = tested on: MCF7; assay: Inhibition of PI3K in human MCF7 cells assessed as reduction in AKT phosphorylation at 473 residue after 4 hrs by Western blot analysis; format: cell-based; details: dose nM 62.5-125, time 4.0 hrs; method in brief: as §2
[11] = tested on: MDA-MB-468; assay: Antiproliferative activity against human MDA-MB-468 cells assessed as cell viability at 10 uM after 48 hrs by celltiter-glo 2D luminescent assay relative to control; format: functional; details: read-out: Activity; method in brief: as §1
[12] = molecular target: T1, Serine/threonine-protein kinase mTOR; assay: Inhibition of mTOR in human MCF7 cells assessed as reduction in phosphorylated 4EBP level after 4 hrs by Western blot analysis; format: cell-based; details: dose nM 62.5-125, time 4.0 hrs; method in brief: as §2
[13] = tested on: MDA-MB-231; assay: Antiproliferative activity against human MDA-MB-231 cells assessed as cell viability at 10 uM after 48 hrs by celltiter-glo 2D luminescent assay relative to control; format: functional; details: read-out: Activity; method in brief: as §1
[14] = tested on: MCF7; assay: Antiproliferative activity against human MCF7 cells assessed as reduction in cell viability after 48 hrs by celltiter-glo 3D luminescent assay; format: functional, cell-based; details: MCF7, 48 h
Method in brief: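 MCF7 cells grown in 3D culture, viability read by CellTiter-Glo 3D luminescence; dose–response curves run up to 15 μM to derive IC50.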

PI3-kinase p110-alpha/p85-alpha, sequence (P27986 whole entry): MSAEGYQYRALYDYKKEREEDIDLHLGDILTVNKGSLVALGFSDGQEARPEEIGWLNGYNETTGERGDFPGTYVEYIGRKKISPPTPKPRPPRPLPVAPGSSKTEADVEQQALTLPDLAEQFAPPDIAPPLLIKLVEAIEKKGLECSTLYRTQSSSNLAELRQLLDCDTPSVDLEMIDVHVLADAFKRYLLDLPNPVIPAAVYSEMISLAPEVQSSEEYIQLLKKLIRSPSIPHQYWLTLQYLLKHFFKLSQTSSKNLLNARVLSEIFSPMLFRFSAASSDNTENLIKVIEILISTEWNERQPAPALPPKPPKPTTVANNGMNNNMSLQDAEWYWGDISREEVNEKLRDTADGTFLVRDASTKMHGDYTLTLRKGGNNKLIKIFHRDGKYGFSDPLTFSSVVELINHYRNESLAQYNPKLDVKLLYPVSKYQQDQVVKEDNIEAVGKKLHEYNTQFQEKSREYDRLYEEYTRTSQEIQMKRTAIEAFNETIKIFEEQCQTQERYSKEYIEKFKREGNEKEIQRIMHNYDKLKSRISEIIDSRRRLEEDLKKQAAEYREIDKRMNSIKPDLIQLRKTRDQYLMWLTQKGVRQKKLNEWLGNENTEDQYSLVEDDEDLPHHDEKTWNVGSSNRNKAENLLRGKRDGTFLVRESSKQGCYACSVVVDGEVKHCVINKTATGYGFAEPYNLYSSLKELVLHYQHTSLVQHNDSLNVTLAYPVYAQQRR
PI3-kinase p110-alpha/p85-alpha, sequence (P42336 whole entry): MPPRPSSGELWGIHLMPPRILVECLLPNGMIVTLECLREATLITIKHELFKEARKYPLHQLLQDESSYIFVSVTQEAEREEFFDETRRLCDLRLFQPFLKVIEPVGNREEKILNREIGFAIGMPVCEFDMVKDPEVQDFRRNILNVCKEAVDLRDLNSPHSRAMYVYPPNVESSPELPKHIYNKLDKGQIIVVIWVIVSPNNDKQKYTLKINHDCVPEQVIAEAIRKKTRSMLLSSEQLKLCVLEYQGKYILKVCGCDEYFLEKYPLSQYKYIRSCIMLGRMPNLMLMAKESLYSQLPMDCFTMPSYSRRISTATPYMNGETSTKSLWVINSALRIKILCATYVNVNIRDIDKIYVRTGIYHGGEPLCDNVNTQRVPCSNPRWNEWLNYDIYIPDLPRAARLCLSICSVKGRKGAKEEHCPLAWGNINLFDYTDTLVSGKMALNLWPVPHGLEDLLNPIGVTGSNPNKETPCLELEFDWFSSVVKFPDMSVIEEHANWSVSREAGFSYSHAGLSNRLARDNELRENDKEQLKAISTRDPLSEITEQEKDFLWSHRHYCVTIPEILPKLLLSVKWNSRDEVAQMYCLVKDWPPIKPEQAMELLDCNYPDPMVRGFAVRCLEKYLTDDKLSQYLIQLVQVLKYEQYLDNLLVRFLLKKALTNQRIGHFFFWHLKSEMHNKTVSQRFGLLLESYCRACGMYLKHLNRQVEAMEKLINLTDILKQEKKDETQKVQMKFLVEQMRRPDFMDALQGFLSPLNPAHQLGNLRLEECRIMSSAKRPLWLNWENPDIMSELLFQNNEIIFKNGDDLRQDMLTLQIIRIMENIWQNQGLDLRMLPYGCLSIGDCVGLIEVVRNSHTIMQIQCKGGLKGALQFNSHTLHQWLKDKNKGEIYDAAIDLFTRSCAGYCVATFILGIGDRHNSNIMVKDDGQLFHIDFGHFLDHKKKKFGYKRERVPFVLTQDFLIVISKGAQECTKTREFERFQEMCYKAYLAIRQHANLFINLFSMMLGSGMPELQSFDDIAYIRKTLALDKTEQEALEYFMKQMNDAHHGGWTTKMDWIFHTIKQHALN

SMILES | inhibition [1] | inhibition [2] | pIC50 [3] | pIC50 [4] | half-life at 1 µM [5] [min] | solubility kinetic at 1.5 h [6] [µM] | viability at 10 µM [7] [%] | viability at 48 h, 10 µM [8] [%] | inhibition [9] | inhibition [10] | viability at 10 µM [11] [%] | inhibition [12] | viability at 10 µM [13] [%] | pIC50 [14]
O=S(=O)(Nc1nccs1)c1ccc(Nc2nc(N3CCOCC3)c3ccccc3n2)cc1 | Active | Active | 4.94 | 5.16 | 52 | 42.6 (≈ 20 µg/mL) | – | – | – | – | – | – | – | –
CC(=O)Nc1ccc(NC(=O)Nc2ccc(-c3nc(N4CCOCC4)c4ccccc4n3)cc2)cc1 | Active | Active | – | 9.15 | > 60 | < 2 | 29 | 71 | Dose-dependent effect | Dose-dependent effect | 50 | Dose-dependent effect | 69 | 6.70
